The term IC50 denotes the point on the concentration scale where inhibition reaches its midpoint. High values mean lower potency, low ones higher potency.

Calls of active or inactive are those of the source. The rule behind the calls is not given here. A value given as a limit tells only on which side of the number the result lay.

Experiment [1] is filed under the species Rattus norvegicus. The experiment can be described thus: animal or person. Conditions: Sprague-Dawley, Plasma, po, 6 h, read-out: Inhibition.
Experiment [2] has as its system Rattus norvegicus. The experiment can be described thus: Reduction of glucose level in Sprague-Dawley rat plasma at 1 mg/kg, po after 7 hrs by multiple glucose tolerance test. It is filed as functional, organism-based. Details: dose 1 mg/kg. The essentials: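 Male SD rats (364–473 g), fasted at least 20 h, were dosed orally at −0.5 h with 1 mg/kg or with vehicle (0.5% methyl cellulose). Oral glucose, 1 g/kg, was given at 0 and 6 h. Tail vein plasma was taken at −0.08 to 8 h, stored at −80 °C, and assayed by glucose oxidase-peroxidase. Results are mean ± SEM (n = 7), compared with vehicle by Student's t test.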

Experiment [3] has as its system Rattus norvegicus. The experiment can be described thus: Ex vivo inhibition of DPP4 in Sprague-Dawley rat plasma at 0.3 mg/kg, po after 9 hrs. It counts as functional. The essentials: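 Male Sprague–Dawley rats, 6–7 weeks old, fasted at least 8 h, then given a single oral dose of 0.3 mg/kg in 0.5% methyl cellulose. Jugular vein blood was drawn before dosing and at 0.25–9 h after. Plasma was mixed with Gly-Pro-AMC (added as a 60 µM solution). The initial rate over the first 15 min was read at 37 °C (ex 355/em 460 nm). Inhibition is expressed as % of basal activity.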

For the next experiment, the target named is Dipeptidyl peptidase 8 (Homo sapiens, UniProt Q6V1X1). The experiment can be described thus: Inhibition of human DPP8.
Chain of Dipeptidyl peptidase 8 (Q6V1X1 whole entry): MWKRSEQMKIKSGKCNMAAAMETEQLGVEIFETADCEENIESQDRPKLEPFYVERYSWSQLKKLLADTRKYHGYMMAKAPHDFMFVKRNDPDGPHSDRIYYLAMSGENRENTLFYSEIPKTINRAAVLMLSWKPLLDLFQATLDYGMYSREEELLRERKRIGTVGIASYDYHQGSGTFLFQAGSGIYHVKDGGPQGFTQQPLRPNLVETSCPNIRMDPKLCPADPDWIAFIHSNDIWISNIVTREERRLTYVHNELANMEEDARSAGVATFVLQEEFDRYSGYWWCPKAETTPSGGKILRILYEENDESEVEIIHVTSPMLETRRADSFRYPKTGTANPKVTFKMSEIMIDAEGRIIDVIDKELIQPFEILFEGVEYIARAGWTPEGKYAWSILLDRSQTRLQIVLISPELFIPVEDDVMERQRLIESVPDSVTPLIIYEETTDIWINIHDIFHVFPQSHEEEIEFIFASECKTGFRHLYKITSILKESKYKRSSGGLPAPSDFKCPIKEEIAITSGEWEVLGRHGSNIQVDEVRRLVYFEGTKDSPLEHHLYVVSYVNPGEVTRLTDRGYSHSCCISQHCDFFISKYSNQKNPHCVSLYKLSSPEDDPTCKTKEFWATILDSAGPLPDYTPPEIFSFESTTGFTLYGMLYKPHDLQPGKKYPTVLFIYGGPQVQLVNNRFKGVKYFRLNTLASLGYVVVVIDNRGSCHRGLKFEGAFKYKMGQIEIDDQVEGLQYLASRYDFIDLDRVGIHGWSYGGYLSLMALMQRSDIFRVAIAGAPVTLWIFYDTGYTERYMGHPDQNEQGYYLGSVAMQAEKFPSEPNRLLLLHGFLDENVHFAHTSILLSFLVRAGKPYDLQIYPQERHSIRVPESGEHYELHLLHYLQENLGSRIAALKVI

Take `CC[C@@H]1N[C@H](C(=O)N2CCC[C@H]2C#N)C[C@@H]1C(=O)N(C)C`: in the experiment listed under Rattus norvegicus [1], the inhibition in vivo at 0.3 mg/kg was determined as 45%.

Turning to `CCN(CC#N)C(=O)[C@@H]1C[C@H](C(=O)N2Cc3ccccc3C2)[C@H](C)N1`, the inhibition in vivo at 0.3 mg/kg in the experiment filed under Rattus norvegicus [1] came to 64%.

As to `CCN(CC#N)C(=O)[C@@H]1C[C@H](C(=O)NCc2ccccc2)[C@H](C)N1`, the inhibition in vivo at 0.3 mg/kg in the experiment filed under Rattus norvegicus [1] stood at 31%. For the molecule `CCN(CC#N)C(=O)[C@@H]1C[C@H](C(=O)N(C)C)[C@H](C)N1`, the inhibition in vivo at 0.3 mg/kg in the experiment filed under Rattus norvegicus [1] was determined as 73%; in the experiment on Rattus norvegicus [3] it was 62%. Also, in the experiment on Rattus norvegicus [2], the result was Active. This molecule also showed an IC50 against Dipeptidyl peptidase 8 above 100 µM.

Turning to `CCN(CC#N)C(=O)[C@@H]1C[C@H](C(=O)N2CCCCC2)[C@H](C)N1`, the inhibition in vivo at 0.3 mg/kg in the experiment listed under Rattus norvegicus [1] amounted to 60%. Still for that read-out and setting: the result for `C#CCN(CC#N)C(=O)[C@@H]1C[C@H](C(=O)N(C)C)[C@H](C)N1` reads 18%.

Turning to `C[C@@H]1N[C@H](C(=O)N(CC#N)C2CC2)C[C@@H]1C(=O)N(C)C`, the inhibition in vivo at 0.3 mg/kg in the experiment listed under Rattus norvegicus [1] stood at 29%.

For `C=CCN(CC#N)C(=O)[C@@H]1C[C@H](C(=O)N(C)C)[C@H](C)N1`, the inhibition in vivo at 0.3 mg/kg in the experiment filed under Rattus norvegicus [1] was determined as 19%. With `C[C@@H]1N[C@H](C(=O)N2CCC[C@H]2C#N)C[C@@H]1C(=O)N(C)C`, the inhibition in vivo at 0.3 mg/kg in the experiment filed under Rattus norvegicus [1] is 89%; in the experiment on Rattus norvegicus [3], 83%. Turning to `C[C@@H]1N[C@H](C(=O)N2CCC[C@H]2C#N)C[C@@H]1CC(=O)N(C)C`, in the experiment listed under Rattus norvegicus [1], the inhibition in vivo at 0.3 mg/kg came out at 40%.

As for `CCN(CC#N)C(=O)[C@@H]1C[C@H](C(=O)N2CCCC2)[C@H](C)N1`, the inhibition in vivo at 0.3 mg/kg in the experiment filed under Rattus norvegicus [1] came out at 53%. In the case of `C[C@@H]1N[C@H](C(=O)N(C)CC#N)C[C@@H]1C(=O)N(C)C`, the inhibition in vivo at 0.3 mg/kg in the experiment filed under Rattus norvegicus [1] amounted to 55%. The same molecule yielded an IC50 at Dipeptidyl peptidase 8 above 100 µM. Take `CCN(CC#N)C(=O)[C@@H]1C[C@H](C(=O)N2CCOCC2)[C@H](C)N1`: in the experiment filed under Rattus norvegicus [1], the inhibition in vivo at 0.3 mg/kg came out at 65%.

The values are drawn from ChEMBL document CHEMBL1143890, “Discovery of long-acting N-(cyanomethyl)-N-alkyl-L-prolinamide inhibitors of dipeptidyl peptidase IV” (Bioorg Med Chem, 2008).
